From PubChem BioAssay
m5-HT2A agonist – activates the mouse 5-HT2A serotonin receptor; activation, % at 7.6 µM; AID 624169; actives 0.66% (n = 360,000); CHO-K1 mHTR2A beta-arrestin complementation, luminescence; percent of 30 µM serotonin response; P35363;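 active = activation above a run cutoff, the mean activation of all tested compounds plus 3 SD, cut at about 14% in these data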;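 also: 0% = plate median of compound wells and 100% = 30 µM serotonin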
MC4R antag cAMP – blocks human MC4R cAMP signaling | MC4R-expressing cells, MTII-stimulated cAMP, LANCE TR-FRET | P32245 | inhibition, % at 6.5 µM | actives 0.48% (n = 360,000);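 active = inhibition above its plate's cutoff, the mean of tested wells on that plate plus 3 SD, cut at about 29% in these data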;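 also: 0% = Melanotan II alone and 100% = Melanotan II plus saturating MCL0020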
Target sequence (P32245 whole entry, looked up): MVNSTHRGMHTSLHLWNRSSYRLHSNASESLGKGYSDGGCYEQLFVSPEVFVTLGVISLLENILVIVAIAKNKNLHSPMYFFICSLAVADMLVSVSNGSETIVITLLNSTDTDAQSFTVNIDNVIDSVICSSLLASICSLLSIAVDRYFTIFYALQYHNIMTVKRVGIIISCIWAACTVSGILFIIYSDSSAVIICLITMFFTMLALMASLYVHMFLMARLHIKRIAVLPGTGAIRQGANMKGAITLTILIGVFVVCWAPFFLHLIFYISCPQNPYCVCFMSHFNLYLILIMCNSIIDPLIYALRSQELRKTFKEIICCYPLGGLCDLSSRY
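material = U2OS cells stably expressing human melanocortin 4 receptor (MC4R) | also added = Melanotan II challenge | dosing = single nominal compound dose of 6.5 µM | detection = TR-FRET with Eu-cAMP and labeled anti-cAMP, 671 nm | replication = singlicate | timing = compound 30 min, challenge 1 h, detection 1 h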
GAA850 FXN act – activators of GAA850 frataxin (FXN) promoter | HEK293 lucGAA850 FXN promoter luciferase reporter, 24 h; percent of 10 µM SAHA response | activation, % at 6 µM | actives 0.56% (n = 360,000) | AID 540364;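 active = activation above the average of all compounds screened plus 3 SD, cutoff fixed separately per campaign, cut at about 7.5% in these data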;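 also: 0% = DMSO wells and 100% = 10 µM SAHA wells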
AHR act – activates the human aryl hydrocarbon receptor. activation, % at 5 µM. AHR-responsive luciferase reporter cells, luminescence. AID 2796. actives 2.5% (n = 320,000). P35869; in the data active = activation above about 47%;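 also: 0% = vehicle wells and 100% = reference agonist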
MC4R ag barr – human MC4R agonism via beta-arrestin; U2OS MC4R beta-arrestin complementation, luminescence; percent of melanotan II response, DMSO zero; activation, % at 8.9 µM; P32245; AID 540308; actives 0.98% (n = 360,000);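 active = activation above a per-plate cutoff, the mean activation of sample wells on that plate plus 3 SD, cut at about 8% in these data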
U2OS cAMP counter – counter-screen for MC4R antagonists: nonselective cAMP signaling inhibitors. shares compounds with MC4R antag cAMP. parental U2OS, forskolin cAMP, LANCE TR-FRET. inhibition, % at 6.5 µM. actives 26% (n = 1,600). AID 602193;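 active = mean inhibition over triplicates above the low-control well mean plus 3 SD, set per campaign, cut at about 13% in these data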;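 also: signal is single emission at 671 nm which falls as cellular cAMP rises; 0% = forskolin-stimulated wells and 100% = buffer without forskolin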
MC4R cAMP antag – human MC4R cAMP antagonism confirmation | shares compounds with MC4R antag cAMP | MC4R-expressing cells, MTII-stimulated cAMP, TR-FRET | inhibition, % at 6.5 µM | actives 27% (n = 1,600) | AID 602195; in the data active = inhibition above about 29%;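 also: 0% = agonist stimulated wells alone and 100% = agonist stimulated wells plus saturating reference antagonist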
Starred values were filed as active, the others as inactive; nt = no result given; ! = not active in a repeat. Only some compounds are listed: those with a hit (about 4.7% of all), similar ones and a draw of the others.

SMILES	m5-HT2A agonist	MC4R antag cAMP	GAA850 FXN act	AHR act	MC4R ag barr	U2OS cAMP counter	MC4R cAMP antag
CCC(OC(=O)CNS(=O)(=O)c1ccccc1)C(=O)c1ccccc1 (stereo not given)	-17	37*	-1	1	0	17*	31*
CCOC(=O)c1[nH]ncc1CN1CCc2ccc(NC(=O)C3CCCO3)cc2C1 (stereo not given)	6	0	1	6	-2	nt	nt
COc1ccc(-c2c3c(nc4sc5c(Cl)nc(C)nc5c24)CCC3)cc1	8	41*	-2	-2	1	41*	64*
CC1CCCC(NC(=O)CSc2ccc(F)cc2)C1C (stereo not given)	-8	32*	-1	1	1	4	6
Fc1ccc(NC(=S)N2CCc3ccccc32)cc1	2	-2	2	nt	-1	nt	nt
OC[C@@H]1CN(CCc2ccccc2)C[C@H](n2cnc3c(NCc4ccc(F)cc4)ncnc32)O1	0	-56	0	nt	-1	nt	nt
C=C(C)CNC(=S)N/N=C/c1ccc([N+](=O)[O-])cc1	3	30*	-1	2	0	-1	2
CCCCC(=O)Nc1cc(Cl)ccc1C(=O)O	-1	-2	0	1	-2	nt	nt
Nc1nc2c(ncn2[C@@H]2O[C@H](CNCc3cnc(N4CCOCC4)s3)[C@@H](O)[C@H]2O)c(=O)[nH]1	4	nt	nt	nt	nt	nt	nt
O=C(NC(Nc1nc2ccc([N+](=O)[O-])cc2s1)(C(F)(F)F)C(F)(F)F)c1ccccc1Cl	2	33*	-13	-14	1	6	18
Cc1ccc(C2=NOC(C)(c3sc(-c4ccc(Cl)cc4)nc3C)C2)cc1 (stereo not given)	7	3	3	0	2	nt	nt
CCN(C(=O)CSc1n[nH]c(-c2cccs2)n1)C1CCS(=O)(=O)C1 (stereo not given)	3	30*	0	6	-1	-4	-3
C=CCNC(=O)c1cc(-c2cccnc2)nc2ccccc12	9	17	-1	7	-1	nt	nt
CCOC(=O)c1sc(NC(=O)CCN2CCN(CC)CC2)c(C(=O)OCC)c1C	-6	42*	1	-4	-4	7	26
Cc1ccccc1C(=O)N/N=C/c1cccc2ccccc12	-2	21	1	23	2	nt	nt
Cc1nc(=O)c(-c2ccccc2)c(C)n1-c1ccccc1	2	31*	-2	-1	2	-6	-3
Cn1c(/C(C#N)=C(\O)c2ccc([N+](=O)[O-])s2)nc2ccccc21	-2	9	0	12	-1	nt	nt
Cn1ccsc1=NC(=O)c1ccc(Cl)c([N+](=O)[O-])c1	-3	35*	4	68*	0	4	-1
COc1ccc(C(C(=O)NC2CCCCC2)N(Cc2cccnc2)C(=O)c2snc(C(N)=O)c2N)cc1 (stereo not given)	1	31*	-1	-1	-2	-6	-12
O=C(CCl)c1ccc2c(c1)CCN2C(=O)C1CCCCC1	6	30*	6	0	-3	4	23
Cc1nc2ccccc2c(=O)n1-c1ccc(F)c(NS(=O)(=O)c2ccccc2F)c1	6	6	1	0	-1	nt	nt
N#Cc1c(N2CCN(C(=O)c3ccco3)CC2)nc(-c2ccccc2)c2c1CCCC2	-8	34*	3	2	2	8	43*
O=C(CSc1nc2nn(-c3ccccc3)c(=O)c-2c2n1CCCCC2)Nc1ccc(OC(F)F)cc1	-7	5	1	1	-2	nt	nt
Cc1ccc(-c2cnc3n2CCCCC3)cc1	-4	33*	-1	7	3	-3	-8
COc1ccc(CNC(=O)CCN2C(=O)c3ccncc3C2=O)cc1OC	-2	34*	-1	-1	1	-1	-14
SMILES	m5-HT2A agonist	MC4R antag cAMP	GAA850 FXN act	AHR act	MC4R ag barr	U2OS cAMP counter	MC4R cAMP antag
O=C1OCCC1Sc1nc2cc(Cl)ccc2n1Cc1ccccc1 (stereo not given)	-4	48*	2	-1	-2	12	33*
O=C(O)C(Cc1ccccc1[N+](=O)[O-])N1C(=O)c2ccccc2C1=O (stereo not given)	5	0	1	nt	-1	nt	nt
CNc1cnn(-c2ccccc2)c(=O)c1Cl	-3	3	1	0	-1	nt	nt
COc1ccccc1C(=O)NC(=S)N1CCc2ccccc21	-4	30*	1	16	0	-6	-4
CCOC(=O)c1ccc(CN(Cc2ccccc2)S(=O)(=O)c2cccc([N+](=O)[O-])c2)cc1	3	-1	3	-4	-1	nt	nt
CC(C)C(C(=O)NC1CCCC1)N1CCN(c2ncccc2C#N)CC1 (stereo not given)	5	nt	nt	nt	nt	nt	nt
CC(CN1CCOCC1)OC(=O)c1cccc(Cl)c1 (stereo not given)	-1	2	1	-1	-2	nt	nt
Nn1c(SCC(=O)Nc2cccnc2Cl)nnc1-c1ccccc1	-5	3	2	7	-1	nt	nt
O=S(=O)([O-])CCC[N+]1(CC#Cc2ccccc2)CCCCC1	4	35*	2	0	0	-1	4
C=C1C(=O)OCC2C(C(=O)O)=CC3C(C)C(C)=CC123 (stereo not given)	-1	4	5	nt	0	nt	nt
N#Cc1c([N+](=O)[O-])cc([N+](=O)[O-])cc1S(=O)(=O)Cc1ccccc1	-6	88*	-11	17	-6	34*	-5
COc1ccc(NC(=O)CN(C)CC(=O)Nc2sc3c(c2C#N)CCC3)cc1	-2	5	-1	4	1	nt	nt
COc1ccc(OCCCC(=O)Nc2ccc(N3CCCCC3)cc2)cc1	5	2	2	-2	-1	nt	nt
Cc1cc(C(=O)c2ccc(Cl)cc2)c(NC(=O)CCl)s1	-3	41*	0	9	0	24*	65*
O=C(OCc1c(F)cccc1Cl)c1cnc(Cl)c(Cl)c1	1	34*	2	-2	-1	17*	43*
COc1ccc2c(C=Nc3c(C)n(C)n(-c4ccccc4)c3=O)c(O)n(Cc3ccco3)c(=O)c2c1	-2	37*!	-1	9	-2	2	1
O=C(c1ccc([N+](=O)[O-])cc1)N(Cc1ccc(Br)cc1)N1C(=O)CCCC1=O	2	44*	7	-4	9.1*	17*	12
c1ccc(-c2nnc(OCc3cccnc3)c3ccccc23)cc1	1	29*	0	17	-2	3	11
